The subject of assay [1] is Mus musculus. The experiment in a line: Doubling of hotplate jump-latency activity in mouse after intra cerebro ventricular administration of the compound. The class given is functional. The procedure, abridged:
(§1)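 Male CF1 mice (18–23 g) dosed icv or sc; 15 min later placed singly on a copper hot plate held at 55 °C. Latency to jump recorded, cutoff 240 s. MED = minimum effective dose. ED200 = dose doubling jump latency.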

Assay [2] deals with Mus musculus. As to the kind of experiment: Tail-flick latency observed in CF-1 mice after the administration (30 mg/kg) followed by icv administration of DAEM ([D-Ala2,Met5]enkephalin). The class given is functional. The procedure, abridged:
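Male CF-1 mice (20–22 g) given test agent or vehicle sc, followed immediately by icv DAEM (1 μg) or vehicle. Tail-flick latency measured 30 min later, cutoff 10 s, n = 10.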

The test system of assay [3] is Mus musculus. As to the kind of experiment: Hot-plate jump-latency activity in mouse 15 minutes after subcutaneous administration. The class given is functional. The settings on record: sc, 0.25 h, read-out: MED. In a few lines:
as §1

Assay [4] addresses T1, Neprilysin (Oryctolagus cuniculus, UniProt P08049).
T1 sequence (P08049 whole entry): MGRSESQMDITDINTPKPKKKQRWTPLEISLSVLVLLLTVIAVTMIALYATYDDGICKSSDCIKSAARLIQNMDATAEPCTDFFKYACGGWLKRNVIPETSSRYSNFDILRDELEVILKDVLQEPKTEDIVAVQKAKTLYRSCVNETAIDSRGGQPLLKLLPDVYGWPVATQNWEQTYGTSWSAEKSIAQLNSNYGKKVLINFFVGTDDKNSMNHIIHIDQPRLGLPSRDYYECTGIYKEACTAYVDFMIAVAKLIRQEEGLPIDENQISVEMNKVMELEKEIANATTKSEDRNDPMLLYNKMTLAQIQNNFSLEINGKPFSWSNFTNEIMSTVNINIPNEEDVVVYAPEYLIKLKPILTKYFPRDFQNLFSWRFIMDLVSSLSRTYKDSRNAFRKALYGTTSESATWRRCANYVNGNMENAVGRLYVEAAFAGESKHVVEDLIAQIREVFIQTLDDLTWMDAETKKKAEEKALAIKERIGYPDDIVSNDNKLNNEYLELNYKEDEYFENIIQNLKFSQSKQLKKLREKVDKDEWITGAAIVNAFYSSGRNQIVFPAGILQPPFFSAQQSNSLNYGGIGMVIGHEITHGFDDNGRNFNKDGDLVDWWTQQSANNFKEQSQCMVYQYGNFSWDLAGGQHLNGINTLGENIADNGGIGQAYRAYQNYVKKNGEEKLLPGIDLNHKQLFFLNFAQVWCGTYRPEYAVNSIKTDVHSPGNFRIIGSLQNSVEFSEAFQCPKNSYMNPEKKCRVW
The experiment in a line: Inhibitory activity against Enkephalinase from rabbit using method 2 is determined. In a few lines:
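Rabbit protease 24.11 (15 ng protein) incubated 10 min at 37 °C with [Tyr-3H]Leu-enkephalin plus unlabeled Leu-enkephalin (1 μM final) in 50 mM Tris-HCl, pH 6.5. Stopped with TFA. Tyr-Gly-Gly product separated from substrate by C4 reverse-phase HPLC (isocratic, 0.09% TFA/acetonitrile). Fractions counted by scintillation.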

Assay [5] deals with T2, Neprilysin (Rattus norvegicus, UniProt P07861).
T2 sequence (P07861 whole entry): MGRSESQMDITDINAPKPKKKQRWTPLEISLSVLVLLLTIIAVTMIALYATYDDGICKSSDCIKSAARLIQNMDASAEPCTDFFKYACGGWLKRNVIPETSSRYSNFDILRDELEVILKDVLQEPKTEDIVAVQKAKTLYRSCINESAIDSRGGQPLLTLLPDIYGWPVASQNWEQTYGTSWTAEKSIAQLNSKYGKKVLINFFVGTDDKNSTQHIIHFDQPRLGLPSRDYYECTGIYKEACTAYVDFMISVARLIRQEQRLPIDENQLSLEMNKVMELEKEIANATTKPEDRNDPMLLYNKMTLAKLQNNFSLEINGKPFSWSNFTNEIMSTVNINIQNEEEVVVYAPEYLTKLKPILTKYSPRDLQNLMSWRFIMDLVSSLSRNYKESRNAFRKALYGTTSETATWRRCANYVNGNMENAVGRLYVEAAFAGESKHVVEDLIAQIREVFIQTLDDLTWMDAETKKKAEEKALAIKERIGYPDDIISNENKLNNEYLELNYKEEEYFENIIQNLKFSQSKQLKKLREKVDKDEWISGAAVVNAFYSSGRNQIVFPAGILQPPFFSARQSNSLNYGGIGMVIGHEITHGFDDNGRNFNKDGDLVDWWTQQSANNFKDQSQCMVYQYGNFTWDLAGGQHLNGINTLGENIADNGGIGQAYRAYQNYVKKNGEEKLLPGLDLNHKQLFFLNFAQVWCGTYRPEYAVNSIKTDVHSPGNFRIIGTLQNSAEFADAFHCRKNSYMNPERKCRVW
As to the kind of experiment: Inhibition of enkephalinase activity in synaptic membranes prepared from rat striatum. The class given is cell membranes.

The test system of assay [6] is Mus musculus. The experiment in a line: Stretching activity in male CF-1 mice, after the intra peritoneal administration of acetic acid and subcutaneous administration of compound. The class given is functional. The settings on record: sc. The procedure, abridged: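 Male CF-1 mice (18–22 g), twelve per dose of agent or vehicle, dosed sc 15 min before ip 3% aqueous acetic acid at 10 mL/kg. Five minutes after irritant, stretching episodes counted over 10 min. ED50 derived from these counts.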

In assay [7] the test system is Mus musculus. As to the kind of experiment: Tail-flick latency observed in CF-1 mice after the administration (3 mg/kg) followed by icv administration of DAEM ([D-Ala2,Met5]enkephalin). The class given is functional. In a few lines: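 Male CF-1 mice (20–22 g) given test agent or vehicle sc, then immediately DAEM (1 μg) or vehicle icv. Tail-flick latency read 30 min later, cutoff 10 s; n = 10 per group.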

The test system of assay [8] is Mus musculus. As to the kind of experiment: Doubling of hotplate jump-latency activity in mouse after subcutaneous administration of the compound. The class given is functional. In a few lines: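 Male CF1 mice (18–23 g) dosed sc; 15 min later placed singly on copper hot plate held at 55 °C. Latency to jump off recorded, cutoff 240 s. ED200 is the dose doubling jump latency.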

Some results are limits rather than exact numbers.

As for `O=C(O)CCNC(=O)[C@H](Cc1ccccc1)C[C@@H](Cc1ccccc1)C(=O)O`, the ED200 in the assay on Mus musculus [1] is 15 µg. Besides, the Reaction time in the assay with Mus musculus [2] came to 8.6 s. Moreover, the minimal effective dose in the assay with Mus musculus [3] is above 30 mg/kg. The IC50 at Neprilysin [4] worked out at 5 nM; against Neprilysin [5] it was 8 nM.
Turning to `O=C(O)CNC(=O)C(CS)Cc1ccccc1` (stereo not given) [THIORPHAN], the values for the ED200 in the assay with Mus musculus [1] and with Mus musculus [8] were 75 µg and above 100 mg/kg, respectively. In the assay with Mus musculus [6], the ED50 is 38 mg/kg. Besides, in the assay on Mus musculus [7], the Reaction time is reported as 7.5 s. In addition, the minimal effective dose in the assay with Mus musculus [3] was 100 mg/kg.

The values above are taken from ChEMBL document CHEMBL1124374, “Enkephalinase inhibitors. 1. 2,4-Dibenzylglutaric acid derivatives” (J Med Chem, 1989).
